Experimental data: ChEMBL document CHEMBL2331266, “Five-membered iminocyclitol α-glucosidase inhibitors: synthetic, biological screening and in silico studies” (Bioorg Med Chem, 2013)
pIC50: −log10 of the molar value.

Key:
Saccharomyces cerevisiae [1] = assay: Inhibition of Saccharomyces cerevisiae alpha-glucosidase using p-nitrophenyl-alpha-D-[…] as substrate at = / >10.9 mM after 20 mins by UV/Vis spectrophotometric analysis
Summary of the method: (§1)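 Baker's yeast α-glucosidase at 0.04 U/mL in 0.1 M phosphate buffer, pH 6.7. Substrate was 2 mM p-nitrophenyl-α-D-glucopyranoside; the optimized Km was 0.258 mM. Inhibitors were dissolved in 2% DMSO in the same buffer and tested at up to 46 mM. Activity was read as the p-nitrophenol released. Five replicates per sample.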

[2] = Inhibition of Saccharomyces cerevisiae alpha-glucosidase using p-nitrophenyl-alpha-D-[…] as substrate after 20 mins by UV/Vis spectrophotometric analysis; summary of the method: as §1
Saccharomyces cerevisiae [3] = assay: Inhibition of Saccharomyces cerevisiae alpha-glucosidase using p-nitrophenyl-alpha-D-[…] as substrate at 25 mM after 20 mins by UV/Vis spectrophotometric analysis; summary of the method: as §1

SMILES	inhibition (Saccharomyces cerevisiae [1])	pIC50 [2]	inhibition (Saccharomyces cerevisiae [3])
O[C@H]1CN(Cc2ccccc2)C[C@@H]1O	> 50%	1.42	
O[C@@H]1CN(Cc2ccccc2)C[C@H]1O	> 50%	1.60	
C[C@H]1O[C@H](O[C@H]2[C@H](O)[C@@H](O)[C@@H](O[C@H]3[C@H](O)[C@@H](O)C(O)O[C@@H]3CO)O[C@@H]2CO)[C@H](O)[C@@H](O)[C@@H]1N[C@H]1C=C(CO)[C@@H](O)[C@H](O)[C@H]1O (stereo partly specified) [ACARBOSE]		1.60	

Other lines, results leading:

inhibition (Saccharomyces cerevisiae [1])	pIC50 [2]	inhibition (Saccharomyces cerevisiae [3])	SMILES
> 50%	1.90	80%	CC(=O)O[C@H]1CNC[C@@H]1OC(C)=O
> 50%	1.96		O[C@H]1CNC[C@@H]1O
		40%	CC(=O)O[C@@H]1CNC[C@H]1OC(C)=O
